Among the data in ChEMBL document CHEMBL1629494, “New amino acid esters of salicylanilides active against MDR-TB and other microbes” (Eur J Med Chem, 2010) are MIC values, retold here.

Type in all cases: functional
Experiment [1] has as its system Mycobacterium kansasii. In words: Antimycobacterial activity against Mycobacterium kansasii 6509/96 after 14 days by micromethod. Conditions: 6509/96, 336 h. The method in brief: (§1)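 Micromethod in Sula semisynthetic medium, with compounds added as DMSO solutions at 1000, 500, 250, 125, 62, 32, 16, 8, 4, 2, 1, 0.5, 0.25. Inoculum dilutions: H37Rv 10^-3; M. avium 330/88 10^-5; M. kansasii 235/80 10^-4; M. kansasii 6509/96 10^-5. Incubated at 37 °C, read at 14 and 21 days, and at 7 days for M. kansasii. MIC was the lowest concentration inhibiting growth.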

Experiment [2] has as its system Mycobacterium tuberculosis. In words: Antimycobacterial activity against Mycobacterium tuberculosis H37Rv 331/88 after 14 days by micromethod. Conditions: H37Rv 331/88, 336 h. The procedure, abridged:
as §1

The test system of experiment [3] is Mycobacterium tuberculosis. In words: Antimycobacterial activity against Mycobacterium tuberculosis H37Rv 331/88 after 21 days by micromethod. Conditions: H37Rv 331/88, 504 h. The procedure, abridged: as §1
Experiment [4] concerns Mycobacterium kansasii. In words: Antimycobacterial activity against Mycobacterium kansasii 6509/96 after 7 days by micromethod. Conditions: 6509/96, 168 h. The method in brief: as §1
In experiment [5] the test system is Mycobacterium kansasii. In words: Antimycobacterial activity against Mycobacterium kansasii 235/80 after 7 days by micromethod. Particulars: 235/80, 168 h. The procedure, abridged:
as §1

For experiment [6], the system named is Mycobacterium avium. In words: Antimycobacterial activity against multidrug-resistant Mycobacterium avium 330/88 after 14 days by micromethod. Conditions: 330/88, 336 h. The procedure, abridged: as §1
Experiment [7] has as its system Mycobacterium kansasii. In words: Antimycobacterial activity against Mycobacterium kansasii 235/80 after 14 days by micromethod. Conditions: 235/80, 336 h. The procedure, abridged: as §1
Experiment [8] relates to Mycobacterium avium. In words: Antimycobacterial activity against multidrug-resistant Mycobacterium avium 330/88 after 21 days by micromethod. Particulars: 330/88, 504 h. The method in brief: as §1
Experiment [9] relates to Mycobacterium kansasii. In words: Antimycobacterial activity against Mycobacterium kansasii 6509/96 after 21 days by micromethod. Particulars: 6509/96, 504 h. The method in brief: as §1
Experiment [10] deals with Mycobacterium kansasii. In words: Antimycobacterial activity against Mycobacterium kansasii 235/80 after 21 days by micromethod. Conditions: 235/80, 504 h. The method in brief: as §1
Experiment [11] relates to Mycobacterium tuberculosis. In words: Antimycobacterial activity against drug-sensitive Mycobacterium tuberculosis.
The test system of experiment [12] is Mycobacterium kansasii. In words: Antimycobacterial activity against Mycobacterium kansasii.
The subject of experiment [13] is Mycobacterium avium. In words: Antimycobacterial activity against Mycobacterium avium.

In brackets after ≈: the same amount, converted by molar mass.

Usually MIC stands for the smallest concentration in the dilution series that meets the test's criterion for growth inhibition. The low end stands for greater potency, the high end for weaker potency. For the compound `Nc1ccc(C(=O)O)c(O)c1` [AMINOSALICYLIC ACID], the MIC against Mycobacterium kansasii [1] turned out to be 125 µM (≈ 19.1 µg/mL); in experiment [2] it was 62.5 µM (≈ 9.57 µg/mL); in experiment [3] it was 62.5 µM (≈ 9.57 µg/mL); against Mycobacterium kansasii [4] it was 32 µM (≈ 4.9 µg/mL); in the experiment with Mycobacterium kansasii [5], 125 µM (≈ 19.1 µg/mL); against Mycobacterium avium [6] it was 32 µM (≈ 4.9 µg/mL). The MIC against Mycobacterium kansasii [7] is 1000 µM (≈ 153 µg/mL); in the experiment on Mycobacterium avium [8], 125 µM (≈ 19.1 µg/mL); with Mycobacterium kansasii [9] it was 500 µM (≈ 76.6 µg/mL); in the experiment on Mycobacterium kansasii [10] it was greater than 1000 µM.
For `CC(=O)N[C@@H](Cc1ccccc1)C(=O)Oc1ccc(Cl)cc1C(=O)Nc1cccc(Cl)c1`, the MIC is 8 µM (≈ 3.77 µg/mL) in the experiment on Mycobacterium kansasii [1]; 2 µM (≈ 0.943 µg/mL) in experiment [2]; 4 µM (≈ 1.89 µg/mL) in [3]; 1 µM (≈ 0.471 µg/mL) in experiment [11]; 2 µM (≈ 0.943 µg/mL) against Mycobacterium kansasii [4]; 8 µM (≈ 3.77 µg/mL) in the experiment with Mycobacterium kansasii [5]. Besides, the minimal inhibitory concentration (MIC) against Mycobacterium avium [6] was 8 µM (≈ 3.77 µg/mL); in the experiment on Mycobacterium kansasii [12], 1 µM (≈ 0.471 µg/mL); against Mycobacterium kansasii [7], 8 µM (≈ 3.77 µg/mL); in the experiment with Mycobacterium avium [8], 32 µM (≈ 15.1 µg/mL); in the experiment with Mycobacterium avium [13], 1 µM (≈ 0.471 µg/mL); against Mycobacterium kansasii [9] it was 8 µM (≈ 3.77 µg/mL). This compound also had an MIC in the experiment with Mycobacterium kansasii [10] of 8 µM (≈ 3.77 µg/mL).
Take `NNC(=O)c1ccncc1` [ISONIAZID]: the minimum inhibitory concentration (MIC) is 4 µM (≈ 0.549 µg/mL) against Mycobacterium kansasii [1]; 0.5 µM (≈ 0.0686 µg/mL) in experiment [2]; 0.5 µM (≈ 0.0686 µg/mL) in experiment [3]; 2 µM (≈ 0.274 µg/mL) against Mycobacterium kansasii [4]; greater than 250 µM against Mycobacterium kansasii [5]; greater than 250 µM with Mycobacterium avium [6]. For the same compound, the minimal inhibitory concentration (MIC) is greater than 250 µM against Mycobacterium kansasii [7], greater than 250 µM in the experiment on Mycobacterium avium [8], 4 µM (≈ 0.549 µg/mL) in the experiment with Mycobacterium kansasii [9] and greater than 250 µM with Mycobacterium kansasii [10].
